The record followed here is ChEMBL document CHEMBL4308887, “Synthesis and biological evaluation of clovamide analogues with catechol functionality as potent Parkinson's disease agents in vitro and in vivo” (Bioorg Med Chem Lett, 2019).

Active and inactive are the calls of the source. The calls are words filed in the database; no cut-off is given here.

The test system of one data set is Mus musculus. Put plainly: Anti-parkinson's activity in MPTP-induced C57Bl/6 mouse model of Parkinson's disease assessed as decrease in ratio of Bax/Bcl2 expression in substantia nigra at 10 to 20 mg/kg, ig pretreated for 10 days followed by MPTP challenge measured 10 days post MPTP addition by Western blot analysis. The class given is functional, organism-based. The procedure, abridged: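 Substantia nigra from MPTP mice. Bax, Bcl-2 and cleaved caspase-3 measured by western blot, with Bcl-2/Bax ratio by densitometry. Mean ± S.D., n = 6 mice/group.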
(In general: Immunoblotting shows a protein as a band on a membrane.)

Data set [1] relates to SH-SY5Y. The experiment in a line: Protection against H2O2-induced apoptosis in human SH-SY5Y cells assessed as decrease in cleaved caspase3 expression preincubated for 6 hrs followed by H2O2 addition and measured after 24 hrs by Western blot analysis. Type of data set: functional, cell-based. The procedure, abridged:
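Western blot of Bax, Bcl-2 and cleaved caspase-3 in SH-SY5Y after pretreatment (1, 10 μM) and 600 μM H₂O₂. β-actin internal standard; Bax/Bcl-2 ratio from densitometry. Mean ± S.E.M., three independent experiments.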

Data set [2] is described as follows: Activation of PI3K/Akt/mTOR signaling in human SH-SY5Y cells assessed as up regulation of H2O2-induced HO-1 expression at 10 uM preincubated for 6 hrs followed by H2O2 addition and after 24 hrs in presence of p38 MAPK inhibitor SB203580 by Western blot analysis. The class given is cell-based. The procedure, abridged: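 SH-SY5Y cells preincubated 1 h with one inhibitor: SB203580 10 μM, LY294002 5 μM, U0126 10 μM, SP600125 5 μM or rapamycin 100 nM. Then 1 (10 μM) for 6 h, then 600 μM H₂O₂. HO-1 measured by western blot and densitometry. Mean ± S.E.M., three independent experiments.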

The test system of data set [3] is SH-SY5Y. Put plainly: Induction of apoptosis in non-stimulated human SH-SY5Y cells assessed as early apoptotic cells at 10 uM measured after 6 hrs by Annexin V-FITC/propidium iodide staining based flow cytometry (reference value: 4.5%). Type of data set: cell-based. (A flow cytometer gives signals particle by particle.)
The subject of data set [4] is SH-SY5Y. Put plainly: Neuroprotection against H2O2-induced cell death in human SH-SY5Y cells assessed as cell viability at 10 uM preincubated for 6 hrs followed by H2O2 addition and measured after 24 hrs by MTT assay relative to control. The class given is functional. The note with it: read-out: Activity. The gist of the method:
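SH-SY5Y cells pretreated with 1 at 1 or 10 μM, then exposed to 600 μM H₂O₂. Viability by MTT, expressed as % of control. DMSO below 0.1%. Mean ± S.E.M. of three independent experiments.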
For orientation: Tetrazolium assays rely on reduction of a dye to a coloured formazan, in cell work by metabolically active cells.

The subject of data set [5] is SH-SY5Y. The experiment in a line: Induction of apoptosis in non-stimulated human SH-SY5Y cells assessed as effect on cleaved caspase3 expression at 1 to 10 uM measured after 6 hrs by Western blot analysis. Type of data set: cell-based. The gist of the method: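 Bax, Bcl-2 and cleaved caspase-3 measured by western blot in SH-SY5Y cells given 1 alone, with β-actin as internal standard. Mean ± S.E.M. of three independent experiments.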

The nature of data set [6]: Activation of PI3K/Akt/mTOR signaling in human SH-SY5Y cells assessed as up regulation of H2O2-induced HO-1 expression at 1 uM preincubated for 6 hrs followed by H2O2 addition and after 24 hrs by Western blot analysis (reference value: 181.53 +/- 24.67%). The class given is cell-based. The procedure, abridged:
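SH-SY5Y cells pretreated 6 h with 1 (1 or 10 μM), then exposed to 600 μM H₂O₂ for 24 h. HO-1 measured by western blot with densitometry and expressed as % of control. Mean ± S.E.M., three independent experiments.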

Data set [7] in a line: Activation of PI3K/Akt/mTOR signaling in human SH-SY5Y cells assessed as increase in AKT phosphorylation after 5 to 360 mins by Western blot analysis. The class given is cell-based. The procedure, abridged: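 SH-SY5Y cells, unstimulated, exposed to 1 for 5, 15, 30, 60, 120, 240 or 360 min. Phospho-AKT and phospho-mTOR measured by western blot, reported as p-AKT/t-AKT and p-mTOR/t-mTOR ratios after densitometry. Mean ± S.E.M. of three independent experiments.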

Data set [8] is described as follows: AUC (0 to infinity) in Sprague-Dawley rat at 25 mg/kg, po by LC-MS/MS analysis. Type of data set: ADME, organism-based. More on the design: dose 25 mg/kg, time infinity, route oral. The note with it: in vivo. The gist of the method:
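Male Sprague–Dawley rats (n = 3) got a single oral dose of 25 mg/kg in 0.5% methylcellulose with 1% Tween 80. AUC0-∞ came from the plasma concentration–time profile, reported as mean ± SD.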

For the compound `COC(=O)[C@H](Cc1ccccc1)NC(=O)/C=C/c1ccc(O)c(O)c1` [N-CAFFEOYL-PHENYLALANINE METHYL ESTER], the outcome (in the data set on Mus musculus; in [2]; in data set [7]) was Active. Moreover, the Activity result in the data set with SH-SY5Y [1] is “Dose-dependent effect”; in the data set on SH-SY5Y [3], 1.4%; with SH-SY5Y [5], “Non-Toxic”; in data set [6], 274%. Besides, in the data set on SH-SY5Y [4], the viability at 10 µM lay in the range of 80.8 to 89%. Also, the area under the curve (AUC) in data set [8] was determined as 2495.56 ng·h/mL.

By AUC is commonly meant concentration integrated over time.
